In ChEMBL document CHEMBL1121694, “2-(Aminomethyl)phenols, a new class of saluretic agents. 3. Effects of functional group reorientation and modification” (1981):

What was measured:
[1] = test system: Rattus norvegicus; experiment: Evaluated for the saluretic property in rats after oral administration; score represents micro equivalents of Na+ excreted at a given mg/kg dose; format: functional
Summary of the method: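 The score is the geometric mean of three animals per cage, with three cages per dose. Protocol and scoring system are referenced to earlier work.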

[2] = test system: Canis familiaris; experiment: Compound was tested for the saluretic property in dogs after intravenous administration of 5 mg/kg; 100-249 micro equivalents of Na+ excreted per minute; format: functional, Canis lupus familiaris
[3] = test system: Canis familiaris; experiment: Tested for the saluretic property in dogs after intravenous administration of 5 mg/kg; 0-99 micro equivalents of Na+ excreted per minute; format: functional, Canis lupus familiaris
Summary of the method: (§1)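 Each dog score comes from one animal (body weight 15.2-21 kg) given the dose as a single stat administration. The standard dose is 5 mg/kg unless another is designated. Protocol and scoring system are referenced to earlier work.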

[4] = test system: Canis familiaris; experiment: Compound was tested for the saluretic property in dogs after intravenous administration of 5 mg/kg; activity above 5 mg/kg; format: functional, organism-based; conditions: Canis lupus familiaris; summary of the method: as §1
[5] = test system: Canis familiaris; experiment: Compound was tested for the saluretic property in dogs after intravenous administration of 5 mg/kg; 600-799 micro equivalents of Na+ excreted per minute; format: functional, Canis lupus familiaris; summary of the method: as §1
[6] = test system: Canis familiaris; experiment: Compound was evaluated for the saluretic property in dog after iv administration; score represents micro equivalents of Na+ excreted at a given mg/kg dose; format: functional, Canis lupus familiaris; summary of the method: as §1
[7] = test system: Canis familiaris; experiment: Compound was tested for the saluretic property in dogs after intravenous administration of 5 mg/kg; >900 micro equivalents of Na+ excreted per minute; format: functional, Canis lupus familiaris; summary of the method: as §1
[8] = test system: Canis familiaris; experiment: Compound was tested for the saluretic property in dogs after intravenous administration of 5 mg/kg; 800-899 micro equivalents of Na+ excreted at a given mg/kg dose; format: functional, Canis lupus familiaris; summary of the method: as §1
[9] = test system: Canis familiaris; experiment: Compound was tested for the saluretic property in dogs after intravenous administration of 10 mg/kg; format: functional, Canis lupus familiaris; summary of the method: as §1
[10] = test system: Canis familiaris; experiment: Compound was tested for the saluretic property in dogs after intravenous administration of 1 mg/kg; >900 micro equivalents of Na+ excreted per minute; format: functional, Canis lupus familiaris; summary of the method: as §1

| Compound | Score [1] | Score [3] | further results |
| --- | --- | --- | --- |
| NS(=O)(=O)c1c(O)c(Cl)cc(Cl)c1Cl | 0 |  |  |
| Cl.NCC(O)c1c(O)c(Cl)cc(Cl)c1Cl (centres undefined) | 0 |  | Score [2]: 1 |
| OCc1c(O)c(Cl)cc(Cl)c1Cl | 0 | 0 |  |
| CC(C)(C)c1cc(I)c(O)c(C(=O)O)c1 | 0 |  | Score [2]: 1 |
| Cl.NCc1c(N)c(Cl)cc(Cl)c1Cl |  | 0 |  |
| Cl.NCc1cc(Cl)cc(Cl)c1 | 0 | 0 |  |
| NCc1cc(Cl)cc(Cl)c1O | 2 |  | Score [4]: activity above 5 mg/kg |
| CC(C)(C)c1cc(I)c(O)c(CN)c1.Cl | 6 |  | Score [5]: 4 |
| Cl.NCc1cc(Cl)c(O)c(Cl)c1Cl | 0 | 0 |  |
| CC(C)(C)c1cc(Cl)c(O)c(CCCN)c1 |  |  | Score [6]: 0 |
| NS(=O)(=O)c1cc2c(cc1Cl)NCNS2(=O)=O [HYDROCHLOROTHIAZIDE] | 2 |  | Score [2]: 1 |
| O=C(O)c1c(O)c(Cl)cc(Cl)c1Cl | 0 |  |  |
| COc1c(Cl)c(O)c(CN)c(OC)c1Cl.Cl | 5 |  | Score [7]: 6 |
| Cl.NCc1c(O)c(Cl)cc(Cl)c1Cl | 3 |  | Score [8]: 5 |
| COc1c(Cl)c(O)c(C=O)c(OC)c1Cl | 0 | 0 |  |
| NCc1c(Cl)cc(Cl)c(O)c1Cl | 0 |  | Score [9]: 0 |
| Nc1c(O)c(Cl)cc(Cl)c1Cl | 0 |  |  |
| O=Cc1c(O)c(Cl)cc(Cl)c1Cl | 0 | 0 |  |
| COc1c(Cl)c(O)c(C(=O)O)c(OC)c1Cl | 0 | 0 |  |
| Cl.NCCc1c(O)c(Cl)cc(Cl)c1Cl | 1 |  | Score [2]: 1 |
| CC(C)(C)c1cc(Cl)c(O)c(CN)c1.Cl | 6 |  | Score [7]: 6 |
| NS(=O)(=O)c1cc(C(=O)O)c(NCc2ccco2)cc1Cl [FUROSEMIDE] | 3 |  | Score [10]: 6 |
